Source: PubChem BioAssay (The Scripps Research Institute Molecular Screening Center)
Shown are actives, neighbours in structure and some others; about 1.8% of the full set was active somewhere.
DDE Tn6 FP inh – inhibitors of Tn6 peptide binding to fibrin DD(E), primary screen, biochemical, fluorescence polarization, human fibrin, Tn6 probe. Fibrinogen beta chain (Homo sapiens), P02675. Fibrin DD(E) TRITC-Tn6 fluorescence polarization displacement. inhibition, % at 8.3 µM. 0.21% of 370,000 active;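 active means inhibition above a per-campaign cutoff: mean of compounds within control limits plus 3 SD, cut at about 15% in these data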;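 further: 0% = median of all compound wells on the plate and 100% = blocking peptide control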
Target sequence (P02675 whole entry, looked up): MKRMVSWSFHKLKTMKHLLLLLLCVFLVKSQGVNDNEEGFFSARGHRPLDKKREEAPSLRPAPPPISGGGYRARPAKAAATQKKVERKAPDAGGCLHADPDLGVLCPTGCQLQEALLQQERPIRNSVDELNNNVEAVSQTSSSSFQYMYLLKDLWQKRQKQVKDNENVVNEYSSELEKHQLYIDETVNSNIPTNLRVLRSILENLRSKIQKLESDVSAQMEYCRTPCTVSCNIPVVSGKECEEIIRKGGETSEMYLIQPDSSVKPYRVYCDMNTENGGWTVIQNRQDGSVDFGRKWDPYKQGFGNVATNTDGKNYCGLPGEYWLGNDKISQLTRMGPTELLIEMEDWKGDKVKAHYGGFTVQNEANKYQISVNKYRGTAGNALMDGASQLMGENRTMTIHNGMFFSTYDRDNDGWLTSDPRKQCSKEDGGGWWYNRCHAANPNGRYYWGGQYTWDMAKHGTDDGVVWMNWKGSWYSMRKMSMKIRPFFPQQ
ABHD4 inh – ABHD4 inhibitors, primary screen, biochemical, fluorescence polarization, mouse | inhibition, % at 8.92 µM | 0.54% of 370,000 active | (Lyso)-N-acylphosphatidylethanolamine lipase (Mus musculus), Q8VD66 | AID 720543, 2013 | purified mABHD4, FP-Rh probe fluorescence polarization;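 active means inhibition exceeding the mean over every tested compound plus 3 SD, cut at about 30% in these data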;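 further: 0% = plate median of compound wells and 100% = S159A mutant with DMSO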
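Test system: mABHD4 protein | Buffer or medium: HEPES pH 7.0 buffer, 150 mM NaCl, 0.01% Pluronic F-127 | Probe or stimulus: FP-Rh fluorescent activity-based probe, added after compound pre-incubation | Timing: Pre-incubation 45 min, probe exposure 60 min, at 25 °C | Technique: Fluorescence polarization, excitation 525 nm, emission 598 nm, BODIPY TMR filters | Repeats: Single well per compound (singlicate)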
DDE Tn7 FP inh – inhibitors of Tn7 peptide binding to fibrin DD(E), primary screen, biochemical, fluorescence polarization, human fibrin, Tn7 probe; inhibition, % at 8.3 µM; FP displacement of FITC-Tn7 peptide from fibrin DD(E); 0% = median of compound wells per plate; AID 720508, 2013; Fibrinogen beta chain (Homo sapiens), P02675; 0.13% of 370,000 active;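 active means inhibition above the mean of compounds falling within the control limits plus 3 SD of them, cut at about 14% in these data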;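 further: 0% = plate median of compound wells and 100% = 10 µM Aha-Tn7 peptide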
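Also added: labelled Tn7 tracer, 0.1 µM; Assay system: human fibrin DD(E) protein; Amount: 2 µM fibrin DD(E); Schedule: 10 min compound pre-incubation, 3 h probe incubation at room temperature; Repeats: one replicate per compound; Read-out basis: percent inhibition; Measured by: fluorescence polarization of the labelled Tn7 tracer.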
HTRA1 inhibitor – HTRA1 serine protease inhibitors, primary screen, biochemical, fluorescence polarization, HTS; Q92743; recombinant HTRA1, FP-rhodamine activity-based probe; inhibition, % at 5.96 µM; 0.5% of 340,000 active; AID 504803, 2011; in the data active means inhibition above about 36%;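 further: 0% = enzyme with DMSO and 100% = wells lacking enzyme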
SIAE primary – human SIAE inhibitors, primary screen, biochemical, fluorescence polarization, FP-Rh probe, 1536-well HTS | SIAE FP-Rh probe binding | inhibition, % at 9.66 µM | 0.69% of 370,000 active;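 active means inhibition above a cutoff: mean of compounds within the control limits plus 3 SD of those, cut at about 17% in these data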;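 further: 0% = plate median of compound wells and 100% = probe without SIAE protein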
TCR-CD3 inh – inhibitors of human TCR-CD3 interaction, primary screen, biochemical, fluorescence, TAMRA-labeled TCR probe; inhibition, % at 9.4 µM; T-cell receptor (TCR); 0.37% of 360,000 active;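 further: recombinant mutant TCR 2C K166C tagged with TAMRA read by polarization; 0% = receptor in buffer alone and 100% = receptor with positive control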
BSA probe FL – compounds interfering with TAMRA-BSA probe, counter-screen for TCR-CD3 interaction inhibitor project, biochemical, fluorescence, TAMRA-labeled BSA | shares compounds with TCR-CD3 inh | inhibition, % at 9.4 µM | 10% of 1,200 active | TAMRA-labeled BSA probe fluorescence counterscreen; in the data active means inhibition above about 23%;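 further: 0% = buffer low control and 100% = reference high control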
TCR-CD3 conf – TCR-CD3 interaction inhibitors, retest, confirmation, biochemical, fluorescence, TAMRA-labeled TCR probe; shares compounds with TCR-CD3 inh; TAMRA-labeled TCR probe fluorescence binding assay; inhibition, % at 9.4 µM; 48% of 1,200 active; AID 652036, 2013
Active calls of the source: *; nt = not tested or not shown. Unless noted, no stated cut-off is given here; in the data, active means inhibition above about 19%; inactive means the rest.

SMILES | DDE Tn6 FP inh | ABHD4 inh | DDE Tn7 FP inh | HTRA1 inhibitor | SIAE primary | TCR-CD3 inh | BSA probe FL | TCR-CD3 conf
COC(=O)c1cccc(/C=N/NC(N)=S)c1O | -4.1 | 0.2 | 8.0 | 10.9 | 15.0 | 33.8* | -24.7 | 3.9
CCN(CC)CCC(c1cc(OC)c(OC)c(OC)c1)c1c(OC)cc(OC)c2ccc(=O)oc12 (stereo not drawn) | 11.9 | 0.4 | 1.7 | -3.2 | 0.6 | 95.5* | 7.0 | -0.2
COC(=O)Nc1ccc(S(=O)(=O)NNC(=O)c2c(O)c3ccccc3[nH]c2=O)cc1 | -2.1 | -2.4 | -4.0 | -2.2 | -2.1 | 23.6* | -5.3 | 25.9*
CNC(=S)NNC(=O)c1cccn(Cc2ccc(Cl)c(Cl)c2)c1=O | 6.2 | 15.6 | 9.3 | -10.5 | 9.7 | 22.0* | 1.5 | 26.8*
N#Cc1c(N)sc(=S)c2c1CCCCC2 | 4.3 | 35.5* | 6.0 | 26.2 | 3.4 | 25.5* | 21.2 | 26.3*
Cc1ccc(CN2CCC2(C)C(=O)NC(C)C)cc1 (stereo not drawn) | 0.7 | -9.2 | -1.5 | nt | -3.2 | -4.1 | nt | nt
C[C@@H]1ON(C)[C@H]2C[C@H]3c4[nH]c5c(-c6ccccc6)cccc5c4CCN3C(=O)[C@@H]12 | 7.7 | 7.4 | -7.2 | nt | 1.9 | -2.5 | nt | nt
O=C(COC(=O)c1ccc(Cl)c([N+](=O)[O-])c1)Nc1ccccc1OC(F)F | -5.6 | -3.5 | -0.5 | -10.8 | 0.7 | -1.6 | nt | nt
CCC(CO)Nc1cccc2c1S(=O)(=O)N(Cc1cn(Cc3ccc(F)cc3)nn1)Cc1ccccc1O2 (stereo not drawn) | 10.3 | -6.4 | -11.2 | nt | 0.1 | nt | nt | nt
C[C@@H]1CN([C@H](C)CO)C(=O)c2cc(NC(=O)Nc3ccc(C(F)(F)F)cc3)ccc2O[C@H]1CN(C)Cc1ccc(Cl)c(Cl)c1 | -1.9 | -14.5 | -0.9 | -47.4 | -11.5 | 27.2* | 23.6* | 45.7*
C[C@H](O)[C@@H]1C(=O)N2CCc3c([nH]c4cccc(-c5ccccc5)c34)[C@@H]2C[C@@H]1N(C)C(=O)OCc1ccccc1 | 6.4 | -4.5 | -6.9 | nt | -3.3 | 21.1* | 3.0 | 6.5
CCCN1CCS(=O)(=O)N(Cc2cn(Cc3ccc(F)cc3)nn2)C(C(=O)OC)C1 (stereo not drawn) | 0.5 | -2.4 | -2.9 | nt | -0.3 | nt | nt | nt
COc1cc2cc3c(N)c(C(=O)Nc4sc(C)c(C)c4C#N)sc3nc2cc1OC | 2.7 | -10.1 | -2.8 | 11.7 | -33.6 | 24.0* | -14.4 | 2.7
Cc1cc([N+](=O)[O-])cc(/C=N\NC(=O)C2COc3ccccc3O2)c1O (stereo not drawn) | 2.1 | 3.8 | 1.8 | 10.4 | 2.3 | 31.3* | -1.4 | 29.2*
CCOc1ccc(NC(=S)NS(=O)(=O)c2cc(Br)ccc2OCC)cc1 | -2.6 | 2.3 | 1.6 | nt | 1.3 | 1.7 | nt | nt
Cc1cnc(C(=O)OCc2nc3ccsc3c(=O)[nH]2)cn1 | 4.2 | 5.5 | 2.0 | -0.8 | -3.1 | 28.2* | -13.4 | 16.3
CCOc1ccccc1CN1CCNC(=O)C1CC(=O)NCCCn1cccn1 (stereo not drawn) | 5.5 | 5.8 | -5.0 | 7.2 | 6.4 | 2.4 | nt | nt
COc1cccc(/C=N/NC(=O)C(=O)N/N=C/c2cccc(OC)c2O)c1O | -1.8 | 14.2 | -1.6 | nt | -2.2 | 20.5* | -8.4 | 18.5
O=C(CCNC(=O)c1ccco1)Nc1ccc(C(F)(F)F)cc1 | 7.7 | 0.2 | -5.1 | -2.7 | 1.1 | 5.4 | nt | nt
